Results from paper PMC7080047 (Medicinal Chemistry Research, 2014).

How the values were obtained:
[1] = system: NO production in chicken macrophages; conditions: ref Sung et al., 1994; cited from earlier work
[2] = system: immune-activated NO production by mouse peritoneal cells; assay: in vitro nitric oxide; format: cell-based; conditions: for IC50: read-out: NO-inhibitory IC 50, LPS/IFN-γ stimulated mouse peritoneal cells, 24 h; for concentration at which NO-suppressive effects were already apparent: dose-response, Fig. 2
Method in brief: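 Peritoneal lavage cells (8 mL saline) pooled from 4–10 female C57BL/6 mice, 8–10 weeks old, seeded at 2 × 10^6 cells/mL in RPMI-1640 with 10% FBS, 37 °C, 5% CO2. Test compound (DMSO stock diluted in medium; DMSO control) added for 24 h with IFN-γ 0.5 ng/mL plus E. coli LPS 0.1 ng/mL, duplicates. Supernatant nitrite measured by Griess reagent at A540 against a nitrite standard curve, expressed as % of control.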

HIV-2 = assay: antiviral activity, HIV-2 in CEM cells; format: cell-based; conditions: Human immunodeficiency virus 2, CCRF-CEM, read-out: antiviral EC50
[3] = system: respiratory syncytial virus (RSV); assay: antiviral activity, respiratory syncytial virus in HeLa cells; format: cell-based; conditions: human respiratory syncytial virus, read-out: antiviral EC50
HIV-1 = assay: antiviral activity, HIV-1 in CEM cells; format: cell-based; conditions: Human immunodeficiency virus 1, CCRF-CEM, read-out: antiviral EC50
Reovirus-1 = assay: antiviral activity, Reovirus-1 in MDCK cells; format: cell-based; conditions: read-out: antiviral EC50
[4] = system: vesicular stomatitis virus (VSV); assay: microbe, parasite or virus in culture; format: cell-based; conditions: HeLa, read-out: antiviral EC50
HSV-2 = assay: antiviral activity, HSV-2 in HeLa cells; format: cell-based; conditions: Human alphaherpesvirus 2, HeLa, read-out: antiviral EC50
Punta Toro virus = assay: antiviral activity, Punta Toro virus in MDCK cells; format: cell-based; conditions: read-out: antiviral EC50
Parainfluenza 3-virus = assay: antiviral activity, Parainfluenza 3-virus in MDCK cells; format: cell-based; conditions: read-out: antiviral EC50
HSV-1 = assay: antiviral activity, HSV-1 in HeLa cells; format: cell-based; conditions: Human alphaherpesvirus 1, HeLa, read-out: antiviral EC50
[5] = system: viruses such as members of the Herpes, Picorna, and Pox groups; conditions: ref Marcialis et al., 1973, 1974, La Colla et al., 1975; cited from earlier work
Feline herpes virus = assay: antiviral activity, Feline herpes virus in CRFK cells; format: cell-based; conditions: read-out: antiviral EC50
vaccinia virus = assay: antiviral activity, vaccinia virus in HeLa cells; format: cell-based; conditions: Orthopoxvirus vaccinia, read-out: antiviral EC50

## Nc1cc(O)nc(N)n1 [2,4-diamino-6-hydroxypyrimidine]
[1]
  effect on NO production (in words): suppresses NO production

## N=C(N)NN [Aminoguanidine, aminoguanidine, reference compound]
[2]
  IC50: 77.8 µM

## Nc1nc(Cl)cc(Cl)n1 [Compound B1, 2-amino-4,6-dichloropyrimidine]
HIV-2
  EC50: > 100 µg/mL
[3]
  EC50: > 100 µg/mL
HIV-1
  EC50: > 100 µg/mL
Reovirus-1
  EC50: > 100 µg/mL
[4]
  EC50: > 100 µg/mL
HSV-2
  EC50: > 100 µg/mL
Punta Toro virus
  EC50: > 100 µg/mL
Parainfluenza 3-virus
  EC50: > 100 µg/mL
HSV-1
  EC50: > 100 µg/mL
[5]
  concentration required for antiviral activities described in the literature: ~100 µg/mL
Feline herpes virus
  EC50: > 100 µg/mL
Vaccinia virus
  EC50: > 100 µg/mL

## C#CCc1c(Cl)nc(N)nc1Cl [Compound B6, 4,6-Dichloro-5-(prop-2-yn-1-yl)pyrimidin-2-amine]
[2]
  concentration at which NO-suppressive effects were already apparent: 2.5 µM

## Nc1nc(Cl)c(F)c(Cl)n1 [Compound B12, 5-fluoro-2-amino-4,6-dichloropyrimidine]
[2]
  concentration at which NO-suppressive effects were already apparent: 2.5 µM
[2]; mouse peritoneal cells
  effect on immune-activated NO production (in words): nearly completely suppressed the production of NO

## N-(3-aminomethyl)-benzylacetamide [1,400 W, reference compound]
[2]
  IC50: 3.87 µM
